In ChEMBL document CHEMBL5107945, “Synthesis and biological evaluation of bergenin derivatives as new immunosuppressants” (RSC Med Chem, 2021):

Key:
[1] = Inhibition of ConA-induced proliferation of BALB/c mouse splenocyte at 10 uM incubated for 48 hrs by CCK-8 assay relative to control; format: functional
How it was run: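 Male BALB/c mouse splenocytes (6–8 weeks; red cells lysed with 0.84% NH4Cl), 5 × 10^5 cells/well in RPMI-1640 with 10% FBS and pen/strep, were stimulated with 5 μg/mL Con A with or without 10 μM compound for 48 h at 37 °C, 5% CO2. CCK-8 was added for 3 h and OD450 read. Inhibition was calculated against Con A-only wells; means ± SEM, ≥3 independent experiments.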

[2] = Inhibition of ConA-induced IFN-gamma secretion in BALB/c mouse splenocyte at 10 uM incubated for 48 hrs by ELISA relative to control; format: functional
How it was run: (§1)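 Male BALB/c splenocytes, 5 × 10^5 cells/well, were treated with Con A (5 μg/mL) plus compound at 5 or 10 μM for 48 h at 37 °C, 5% CO2. Plates were spun at 4 °C, 1500 rpm, 5 min. Cell-free supernatant IFN-γ or IL-4 was measured by capture-antibody ELISA. Inhibition was calculated against Con A-only wells; means ± SEM, ≥3 independent experiments.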

[3] = Inhibition of ConA-induced proliferation of BALB/c mouse splenocyte incubated for 48 hrs by CCK-8 assay relative to control; format: functional, cell-based
How it was run: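 IC50 was measured only for compounds giving over 50% inhibition at 10 μM. Con A (5 μg/mL)-stimulated male BALB/c splenocytes, 5 × 10^5 cells/well in RPMI-1640/10% FBS, were cultured 48 h at 37 °C, 5% CO2. Read-out was CCK-8, 3 h incubation, OD450. IC50 came from at least three independent tests.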

[4] = Selectivity index, ratio of IC50 for cytotoxicity against human Jurkat cells to IC50 for inhibition of ConA-induced proliferation of BALB/c mouse splenocyte; format: toxicity, cell-based; details: mouse (splenocytes), ConA-stimulated mouse splenocytes, read-out: Ratio IC50
How it was run: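 Ratio of Jurkat IC50 to splenocyte IC50. Jurkat: 2.5 × 10^4 cells/well, serial dilutions, 48 h, 37 °C, CCK-8 viability. Splenocytes: BALB/c cells, 5 × 10^5/well, with 5 μg/mL Con A, 48 h, 37 °C, 5% CO2, CCK-8 read at OD450.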

[5] = Cytotoxicity against human Jurkat cells assessed as reduction in cell viability incubated for 48 hrs by CCK-8 assay; format: toxicity, cell-based
How it was run: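 Human Jurkat T-leukemia cells in RPMI-1640 with 10% FBS and pen/strep, 2.5 × 10^4 cells/well, were exposed to serially diluted compound at 37 °C for 48 h. Viability was read by CCK-8 (3 h, OD450). IC50 is the concentration reducing viability to 50%.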

[6] = Inhibition of ConA-induced IL-4 secretion in BALB/c mouse splenocyte at 10 uM incubated for 48 hrs by ELISA relative to control; format: functional; how it was run: as §1
[7] = Inhibition of ConA-induced proliferation of BALB/c mouse splenocyte at 1 uM incubated for 48 hrs by CCK-8 assay relative to control; format: functional
How it was run: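 Positive-control condition: cyclosporine A at 1 μM in the same Con A (5 μg/mL)-stimulated BALB/c splenocyte culture, 5 × 10^5 cells/well, 48 h at 37 °C, 5% CO2. Proliferation was read by CCK-8 (3 h, OD450) against Con A-only wells.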

Row | SMILES | inhibition at 10 µM [1] [%] | inhibition at 10 µM [2] [%] | IC50 [3] [µM] | selectivity ratio [4] | IC50 at 48 h [5] [µM] | inhibition at 10 µM [6] [%] | inhibition at 1 µM [7] [%]
1 | COc1c(OCc2ccccc2)cc2c(c1OCc1ccccc1)[C@@H]1O[C@@H]3CO[C@@H](c4ccccc4)O[C@H]3[C@@H](O)[C@H]1OC2=O | 11.2 | – | – | – | – | – | –
2 | COc1c(OCc2ccccc2)cc2c(c1OCc1ccccc1)[C@@H]1O[C@@H]3CO[C@@H](c4ccccc4)O[C@H]3[C@H](O)[C@H]1OC2=O | 91.4 | 71 | 3.52 | 5.96 | 21 | 76.9 | –
3 | COc1c(OCc2ccccc2)cc2c(c1OCc1ccccc1)[C@@H]1O[C@@H]3CO[C@@H](c4ccccc4)O[C@H]3[C@H](N=[N+]=[N-])[C@H]1OC2=O | -2.26 | – | – | – | – | – | –
4 | COc1c(OCc2ccccc2)cc2c(c1OCc1ccccc1)[C@@H]1O[C@@H]3CO[C@@H](c4ccccc4)O[C@H]3[C@@H](OS(=O)(=O)C(F)(F)F)[C@H]1OC2=O | 75.9 | 68.6 | 8.05 | – | 44.2 | 63.1 | –
5 | CCCCCCCOc1cc2c(c(OCCCCCCC)c1OC)[C@@H]1O[C@@H]3CO[C@@H](c4ccccc4)O[C@H]3[C@H](O)[C@H]1OC2=O | -6.83 | – | – | – | – | – | –
6 | CCCCCCOc1cc2c(c(OCCCCCC)c1OC)[C@@H]1O[C@H](CO)[C@@H](O)[C@H](O)[C@H]1OC2=O | 98.1 | 67.4 | 8.16 | – | 5.21 | 61.9 | –
7 | CCCCCCCCCCOc1cc2c(c(OCCCCCCCCCC)c1OC)[C@@H]1O[C@H](CO)[C@@H](O)[C@H](O)[C@H]1OC2=O | 15.4 | – | – | – | – | – | –
8 | C[C@H]1C[C@H]2[C@@H]3CCC4=CC(=O)C=C[C@]4(C)[C@@]3(F)[C@@H](O)C[C@]2(C)[C@@]1(O)C(=O)CO [BETAMETHASONE] | 89.6 | 99.3 | – | – | – | 96.9 | –
9 | CCCCOc1cc2c(c(OCCCC)c1OC)[C@@H]1O[C@H](CO)[C@@H](O)[C@H](O)[C@H]1OC2=O | -9.27 | – | – | – | – | – | –
10 | COc1c(O)cc2c(c1O)[C@@H]1O[C@H](CO)[C@@H](O)[C@H](O)[C@H]1OC2=O [BERGENIN] | 11.7 | -6.2 | – | – | – | 18.3 | –
11 | CCCCCOc1cc2c(c(OCCCCC)c1OC)[C@@H]1O[C@H](CO)[C@@H](O)[C@H](O)[C@H]1OC2=O | 5.4 | – | – | – | – | – | –
12 | COc1c(OCc2ccccc2)cc2c(c1OCc1ccccc1)[C@@H]1O[C@@H]3CO[C@@H](c4ccccc4)O[C@H]3[C@H](OS(=O)(=O)C(F)(F)F)[C@H]1OC2=O | -1.62 | – | – | – | – | – | –
13 | COc1c(OCc2ccccc2)cc2c(c1OCc1ccccc1)[C@@H]1O[C@@H]3CO[C@@H](c4ccccc4)O[C@H]3[C@H](NS(C)(=O)=O)[C@H]1OC2=O | 84.9 | 71.1 | 5.39 | 6 | 33.1 | 67.5 | –
14 | COc1c(OCc2ccccc2)cc2c(c1OCc1ccccc1)[C@@H]1O[C@@H]3CO[C@@H](c4ccccc4)O[C@H]3[C@H](N)[C@H]1OC2=O | 72.6 | 48.4 | 8.19 | – | 39.3 | 8.7 | –
15 | COc1c(O)cc2c(c1O)[C@@H]1O[C@@H]3CO[C@@H](c4ccccc4)O[C@H]3[C@H](O)[C@H]1OC2=O | -3.78 | – | – | – | – | – | –
16 | CCCCCCCOc1cc2c(c(OCCCCCCC)c1OC)[C@@H]1O[C@H](CO)[C@@H](OCc3ccccc3)[C@H](O)[C@H]1OC2=O | 69.8 | 51.3 | 10.6 | – | 16.1 | 51.4 | –
17 | CCCCCCCOc1cc2c(c(OCCCCCCC)c1OC)[C@@H]1O[C@H](COCc3ccccc3)[C@@H](O)[C@H](O)[C@H]1OC2=O | 99.4 | 99.6 | 7.66 | – | 10.1 | 95.9 | –
18 | CCCCCCCOc1cc2c(c(OCCCCCCC)c1OC)[C@@H]1O[C@H](CO)[C@@H](O)[C@H](O)[C@H]1OC2=O | 99 | 102 | 7.21 | – | 4.18 | 98.6 | –
19 | CCCCCCCCOc1cc2c(c(OCCCCCCCC)c1OC)[C@@H]1O[C@H](CO)[C@@H](O)[C@H](O)[C@H]1OC2=O | -21.5 | – | – | – | – | – | –
20 | COc1c(OCc2ccccc2)cc2c(c1OCc1ccccc1)[C@@H]1O[C@H](CO)[C@@H](O)[C@H](O)[C@H]1OC2=O | -5.95 | – | – | – | – | – | –
21 | C/C=C/C[C@@H](C)[C@@H](O)[C@H]1C(=O)N[C@@H](CC)C(=O)N(C)CC(=O)N(C)[C@@H](CC(C)C)C(=O)N[C@@H](C(C)C)C(=O)N(C)[C@@H](CC(C)C)C(=O)N[C@@H](C)C(=O)N[C@H](C)C(=O)N(C)[C@@H](CC(C)C)C(=O)N(C)[C@@H](CC(C)C)C(=O)N(C)[C@@H](C(C)C)C(=O)N1C [CYCLOSPORINE] | – | – | – | – | – | – | 93.5
